ChEMBL document CHEMBL3994616, “Rational design, synthesis, and evaluation of novel 2,4-Chloro- and Hydroxy-Substituted diphenyl Benzofuro[3,2-b]Pyridines: Non-intercalative catalytic topoisomerase I and II dual inhibitor” (Eur J Med Chem, 2017)
Where a name gives a salt, the structure may show the parent alone. Activity calls are given as the source filed them. The calls are words filed in the database; no cut-off is given here.

Experiments:
Bos taurus [1] = organism: Bos taurus; assay: Induction of calf thymus DNA intercalation assessed as inhibition of ethidium bromide binding to DNA after 30 mins by fluorescence assay
Outline: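 Calf thymus DNA ([…]) premixed with EtBr ([…]) in 10 mM Tris buffer pH 7.2, 30 min at room temperature with shaking. Compound then added at increasing concentrations […], final DMSO 1% (vehicle for untreated control), further 30 min at room temperature. EtBr fluorescence read at 471 nm excitation, emission spectrum collected 500–700 nm.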

[2] = biological target: DNA topoisomerase 2-alpha (Homo sapiens) (UniProt P11388); assay: Inhibition of human recombinant topoisomerase-2alpha-mediated relaxation of supercoiled pBR322 DNA at 100 uM after 30 mins by ethidium bromide staining based agarose gel electrophoresis method relative to control
Chain of DNA topoisomerase 2-alpha (Homo sapiens) (P11388 whole entry): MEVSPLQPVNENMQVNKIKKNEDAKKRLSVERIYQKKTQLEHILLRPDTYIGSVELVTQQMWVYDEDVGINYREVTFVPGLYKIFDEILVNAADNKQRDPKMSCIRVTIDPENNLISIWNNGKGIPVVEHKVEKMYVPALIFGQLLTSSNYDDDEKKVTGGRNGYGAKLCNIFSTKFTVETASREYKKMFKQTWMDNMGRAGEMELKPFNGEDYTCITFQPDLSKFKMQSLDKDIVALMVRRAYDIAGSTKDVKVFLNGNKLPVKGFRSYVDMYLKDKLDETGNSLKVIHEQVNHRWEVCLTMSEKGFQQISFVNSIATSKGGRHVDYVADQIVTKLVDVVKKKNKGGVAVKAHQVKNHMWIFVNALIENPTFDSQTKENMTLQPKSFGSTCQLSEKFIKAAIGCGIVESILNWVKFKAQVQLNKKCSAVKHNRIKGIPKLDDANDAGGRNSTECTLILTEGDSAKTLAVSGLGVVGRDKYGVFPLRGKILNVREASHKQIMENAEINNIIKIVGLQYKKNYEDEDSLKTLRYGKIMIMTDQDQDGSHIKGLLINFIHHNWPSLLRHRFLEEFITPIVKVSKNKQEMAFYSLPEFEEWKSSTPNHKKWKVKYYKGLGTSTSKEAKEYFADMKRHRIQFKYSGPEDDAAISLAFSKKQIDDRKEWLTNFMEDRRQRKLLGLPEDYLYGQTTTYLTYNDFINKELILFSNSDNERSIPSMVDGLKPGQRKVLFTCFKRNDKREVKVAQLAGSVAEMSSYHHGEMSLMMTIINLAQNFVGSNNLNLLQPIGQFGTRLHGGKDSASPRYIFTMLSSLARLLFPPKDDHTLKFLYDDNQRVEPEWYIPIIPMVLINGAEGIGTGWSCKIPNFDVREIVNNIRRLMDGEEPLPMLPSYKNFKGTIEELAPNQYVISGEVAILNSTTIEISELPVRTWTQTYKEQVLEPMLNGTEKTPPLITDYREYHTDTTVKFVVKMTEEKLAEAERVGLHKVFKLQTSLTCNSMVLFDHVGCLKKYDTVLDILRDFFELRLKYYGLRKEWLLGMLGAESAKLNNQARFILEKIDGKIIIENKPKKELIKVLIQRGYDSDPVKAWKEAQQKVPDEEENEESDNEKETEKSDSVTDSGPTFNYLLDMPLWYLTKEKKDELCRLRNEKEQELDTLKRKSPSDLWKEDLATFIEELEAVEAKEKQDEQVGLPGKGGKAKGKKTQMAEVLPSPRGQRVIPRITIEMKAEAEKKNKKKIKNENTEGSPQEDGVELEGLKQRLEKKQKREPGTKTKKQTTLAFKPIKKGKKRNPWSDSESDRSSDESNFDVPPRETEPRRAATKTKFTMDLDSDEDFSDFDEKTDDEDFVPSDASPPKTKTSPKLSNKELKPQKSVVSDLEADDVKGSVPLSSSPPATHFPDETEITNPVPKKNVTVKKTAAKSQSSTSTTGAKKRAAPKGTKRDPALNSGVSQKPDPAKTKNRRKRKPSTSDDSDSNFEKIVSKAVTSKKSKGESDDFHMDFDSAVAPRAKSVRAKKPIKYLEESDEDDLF

HCT-15 [3] = assay: Antiproliferative activity against human HCT15 cells after 72 hrs by CCK8 assay; assay type: functional, cell-based; details: HCT-15, 72 h
Outline: (§1)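 Cells seeded at 2-4 x 10⁴ per well, cultured overnight in medium with 10% FBS at 37 °C, 5% CO₂, then serum-starved 4 h. Graded compound concentrations added for 72 h, CCK-8 added for a further 4 h, absorbance read at 450 nm. IC50 from a four-parameter logistic fit. Results come from three experiments, each in triplicate.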

T47D = assay: Antiproliferative activity against human T47D cells after 72 hrs by CCK8 assay; assay type: functional, cell-based; outline: as §1
HeLa = assay: Antiproliferative activity against human HeLa cells after 72 hrs by CCK8 assay; assay type: functional, cell-based
HCT-15 [4] = assay: Potency index, ratio of camptothecin IC50 to compound IC50 for human HCT15 cells; assay type: functional
HCT-15 [5] = assay: Potency index, ratio of etoposide IC50 to compound IC50 for human HCT15 cells; assay type: functional
HCT-15 [6] = assay: Potency index, ratio of adriamycin IC50 to compound IC50 for human HCT15 cells; assay type: functional
[7] = biological target: T1, Topoisomerase I/II (Homo sapiens) (UniProt P11387+P11388); assay: Inhibition of topoisomerase-1/topoisomerase-2 in human HCT15 cell nuclear extract at 25 uM preincubated for 24 hrs followed by supercoiled pBR322 DNA addition measured after 20 mins by ethidium bromide staining based agarose gel electrophoresis method relative to control; assay type: protein assay
T1 sequence (P11387 whole entry, looked up): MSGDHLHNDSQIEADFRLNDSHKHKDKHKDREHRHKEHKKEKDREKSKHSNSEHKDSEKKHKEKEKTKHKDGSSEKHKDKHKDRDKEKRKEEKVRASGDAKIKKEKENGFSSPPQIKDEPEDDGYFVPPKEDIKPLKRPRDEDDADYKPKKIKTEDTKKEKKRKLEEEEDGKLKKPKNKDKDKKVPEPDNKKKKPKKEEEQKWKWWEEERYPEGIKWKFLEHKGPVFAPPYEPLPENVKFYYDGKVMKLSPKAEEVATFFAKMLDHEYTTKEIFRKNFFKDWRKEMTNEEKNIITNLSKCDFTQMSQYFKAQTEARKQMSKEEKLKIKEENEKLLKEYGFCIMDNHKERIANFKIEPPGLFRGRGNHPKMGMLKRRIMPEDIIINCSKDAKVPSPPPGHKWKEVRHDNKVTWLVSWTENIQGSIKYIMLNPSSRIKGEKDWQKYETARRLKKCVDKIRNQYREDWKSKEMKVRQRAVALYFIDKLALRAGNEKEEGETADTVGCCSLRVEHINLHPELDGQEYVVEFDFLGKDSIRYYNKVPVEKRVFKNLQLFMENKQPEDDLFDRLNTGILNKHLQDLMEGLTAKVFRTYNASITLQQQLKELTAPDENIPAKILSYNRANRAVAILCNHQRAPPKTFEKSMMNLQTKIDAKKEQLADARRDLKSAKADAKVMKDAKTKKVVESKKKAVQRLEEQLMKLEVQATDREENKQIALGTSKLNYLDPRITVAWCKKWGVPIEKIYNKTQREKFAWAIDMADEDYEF
T1 sequence (P11388 whole entry, looked up): as the sequence (P11388 whole entry) above
Outline: (§2)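 HCT15 cells treated 24 h at 25, 50 or 100 µM, then nuclear fractions prepared. Nuclear extract incubated with 100 ng pBR322 at 37 °C to read relaxation by endogenous topo I/II. Products run on 1.0% agarose at 50 V for 50 min in TAE, EtBr-stained, UV-visualized. Inhibition percent averaged over three experiments.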

[8] = biological target: T1, Topoisomerase I/II (Homo sapiens); assay: Inhibition of topoisomerase-1/topoisomerase-2 in human HCT15 cell nuclear extract at 50 uM preincubated for 24 hrs followed by supercoiled pBR322 DNA addition measured after 20 mins by ethidium bromide staining based agarose gel electrophoresis method relative to control; assay type: protein assay; outline: as §2
[9] = biological target: DNA topoisomerase 2-alpha (Homo sapiens) (UniProt P11388); assay: Poison activity at human recombinant topoisomerase 2 alpha assessed as stabilization of enzyme-DNA cleavable complex by measuring formation of linear DNA at 100 to 500 uM using supercoiled pBR322 DNA after 30 mins by ethidium bromide staining based agarose gel electrophoresis method
Outline: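 250 ng supercoiled pBR322 preincubated with 3 units human topo II for 10 min in topo II relaxation buffer. Compound then added at 100 or 500 µM and incubated 30 min more at 37 °C. SDS stop, proteinase K 0.25 mg/mL at 45 °C for 30 min. Run on 1% agarose with EtBr at 30 V for 6 h, linear DNA band scored.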

[10] = biological target: DNA topoisomerase 2-alpha (Homo sapiens) (UniProt P11388); assay: Inhibition of human topoisomerase-2 alpha-mediated kinetoplast DNA decatenation after 30 mins by ethidium bromide staining based agarose gel electrophoresis
Outline: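 75 ng kDNA in 50 mM Tris-HCl pH 8.0, 120 mM KCl, 10 mM MgCl₂, 0.5 mM DTT, 0.5 mM ATP, 30 µg/mL BSA. Compound added at 250 or 500 µM final, reaction started with 3 units topo II, 10 µL, 30 min at 37 °C. Stopped with SDS/ficoll/dye, proteinase K 0.25 mg/mL for 30 min. Run on 1.2% agarose containing EtBr.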

[11] = biological target: DNA topoisomerase 2-alpha (Homo sapiens) (UniProt P11388); assay: Poison activity at human recombinant topoisomerase 2 in human HCT15 cells assessed as […] at 50 uM after 2 hrs by Western blot method; assay type: cell-based
HCT-15 [12] = assay: Induction of DNA damage in human HCT15 cells assessed as comet tail formation at 30 uM after 24 hrs using SYBRGreen stain by electrophoresis based fluorescence microscopic method (reference value: 3 +/- 1.1%); assay type: functional
HCT-15 [13] = assay: Induction of DNA damage in human HCT15 cells assessed as increase in gammaH2AX level at 30 uM after 24 hrs by Western blot method; assay type: functional, cell-based
Outline: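 HCT15 cells exposed to 30 µM for 24 h, then lysed. 60 µg protein per sample run on 12% SDS-PAGE, and γ-H2AX detected by western blot.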

Bos taurus [14] = organism: Bos taurus; assay: Induction of calf thymus DNA intercalation assessed as inhibition of ethidium bromide binding to DNA up to 40 uM after 30 mins by fluorescence assay
Outline: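 Calf thymus DNA ([…]) premixed with EtBr ([…]) in 10 mM Tris, pH 7.2, for 30 min at room temperature. Compound added at increasing concentrations […], with 1% DMSO final in all wells including control. Incubated 30 min more with shaking. Fluorescence excited at 471 nm, emission collected 500-700 nm.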

[15] = biological target: T1, Topoisomerase I/II (Homo sapiens); assay: Inhibition of topoisomerase-1/topoisomerase-2 in human HCT15 cell nuclear extract at 100 uM preincubated for 24 hrs followed by supercoiled pBR322 DNA addition measured after 20 mins by ethidium bromide staining based agarose gel electrophoresis method relative to control; assay type: protein assay; outline: as §2
[16] = biological target: T1, Topoisomerase I/II (Homo sapiens); assay: Inhibition of topoisomerase-1/topoisomerase-2 in human HCT15 cell nuclear extract preincubated for 24 hrs followed by supercoiled pBR322 DNA addition measured after 20 mins by ethidium bromide staining based agarose gel electrophoresis method; assay type: protein assay; outline: as §2
HCT-15 [17] = assay: Induction of apoptosis in human HCT15 cells assessed as increase in cleaved PARP level after 24 hrs by Western blot method; assay type: functional, cell-based
Outline: (§3)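 HCT15 cells grown to 80% confluency, then treated 24 h at […]. Lysis buffer: Tris/NaCl/1% Triton X-100 with protease inhibitors. 60 µg protein run on 12% SDS-PAGE and transferred to PVDF. Blocked in 5% milk/TBST, primary antibodies 1:1000 for 2-3 h, HRP anti-rabbit 1:2000 for 2 h, ECL detection.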

HCT-15 [18] = assay: Induction of apoptosis in human HCT15 cells assessed as increase in Bax level after 24 hrs by Western blot method; assay type: functional, cell-based; outline: as §3
HCT-15 [19] = assay: Induction of apoptosis in human HCT15 cells assessed as decrease in Bcl2 level after 24 hrs by Western blot method; assay type: functional, cell-based; outline: as §3
[20] = biological target: DNA topoisomerase 2-alpha (Homo sapiens) (UniProt P11388); details: 250 uM

Structure (SMILES)	inhibition [2]	IC50 (HCT-15 [3])	IC50 (T47D)	IC50 (HeLa)	other results
COc1cc(NS(C)(=O)=O)ccc1Nc1c2ccccc2nc2ccccc12	–	–	–	–	inhibition (Bos taurus [1]): Dose-dependent effect
Oc1ccccc1-c1cc(-c2cccc(Cl)c2)c2oc3ccccc3c2n1	4.7%	> 50 µM	> 50 µM	> 50 µM	–
Oc1cccc(-c2cc(-c3cccc(Cl)c3)c3oc4ccccc4c3n2)c1	35%	5.9 µM	1.2 µM	6.4 µM	–
COc1cccc2c1C(=O)c1c(O)c3c(c(O)c1C2=O)C[C@@](O)(C(=O)CO)C[C@@H]3O[C@H]1C[C@H](N)[C@H](O)[C@H](C)O1 [DOXORUBICIN HYDROCHLORIDE]	–	1 µM	0.3 µM	–	–
Oc1ccccc1-c1cc(-c2ccccc2Cl)c2oc3ccccc3c2n1	58.2%	0.3 µM	3 µM	10.9 µM	–
Oc1ccccc1-c1cc(-c2ccc(Cl)cc2)c2oc3ccccc3c2n1	55.8%	> 50 µM	> 50 µM	> 50 µM	–
Oc1cccc(-c2cc(-c3ccccc3Cl)c3oc4ccccc4c3n2)c1	60.2%	1.4 µM	0.1 µM	4.3 µM	–
Oc1ccccc1-c1cc(-c2ccc(Cl)cc2)nc2c1oc1ccccc12	86.7%	> 50 µM	> 50 µM	9.5 µM	–
Oc1ccccc1-c1cc(-c2cccc(Cl)c2)nc2c1oc1ccccc12	84%	0.01 µM	0.4 µM	5.2 µM	Ratio IC50 (HCT-15 [4]): 60; Ratio IC50 (HCT-15 [5]): 540; Ratio IC50 (HCT-15 [6]): 100
Oc1cccc(-c2cc(-c3ccc(Cl)cc3)nc3c2oc2ccccc23)c1	87.9%	0.2 µM	2.1 µM	5.7 µM	–
Oc1ccc(-c2cc(-c3ccc(Cl)cc3)c3oc4ccccc4c3n2)cc1	65.6%	21.3 µM	11.6 µM	11.8 µM	–
CC[C@@]1(O)C(=O)OCc2c1cc1n(c2=O)Cc2cc3ccccc3nc2-1 [CAMPTOTHECIN]	–	0.6 µM	2.1 µM	0.09 µM	inhibition [7]: 74.6%; inhibition [8]: 80.5%
Oc1ccc(-c2cc(-c3ccccc3Cl)c3oc4ccccc4c3n2)cc1	52.7%	46.2 µM	0.8 µM	15.9 µM	–
Oc1ccccc1-c1cc(-c2ccccc2Cl)nc2c1oc1ccccc12	85.6%	0.4 µM	3.9 µM	2.8 µM	–
Oc1ccc(-c2cc(-c3cccc(Cl)c3)c3oc4ccccc4c3n2)cc1	4.9%	5.9 µM	> 50 µM	> 50 µM	–
Oc1ccc(-c2cc(-c3ccc(Cl)cc3)nc3c2oc2ccccc23)cc1	100%	0.2 µM	5.9 µM	4.3 µM	Activity [9]: inactive; inhibition [10]: Dose-dependent effect; Activity [11]: inactive; Activity (HCT-15 [12]): 6.3%; Activity (HCT-15 [13]): inactive; inhibition (Bos taurus [14]): inactive; inhibition [7]: 38.2%; inhibition [8]: 45.5%; inhibition [15]: 58.4%; inhibition [16]: Dose-dependent effect; Activity (HCT-15 [17]): Dose-dependent effect; Activity (HCT-15 [18]): Dose-dependent effect; Activity (HCT-15 [19]): Dose-dependent effect
Oc1cccc(-c2cc(-c3ccc(Cl)cc3)c3oc4ccccc4c3n2)c1	inactive	> 50 µM	2 µM	11.1 µM	–
C[C@@H](CN1CC(=O)NC(=O)C1)N1CC(=O)NC(=O)C1 [DEXRAZOXANE]	–	–	–	–	Activity (HCT-15 [12]): 5.5%; Activity (HCT-15 [13]): inactive
Cc1c2ccncc2c(C)c2c1[nH]c1ccccc12	–	–	–	–	inhibition [20]: Active
Oc1ccc(-c2cc(-c3cccc(Cl)c3)nc3c2oc2ccccc23)cc1	95.4%	0.2 µM	1.9 µM	0.9 µM	–
Oc1cccc(-c2cc(-c3cccc(Cl)c3)nc3c2oc2ccccc23)c1	85.4%	0.4 µM	1.4 µM	4.3 µM	–
Oc1cccc(-c2cc(-c3ccccc3Cl)nc3c2oc2ccccc23)c1	82.9%	1.6 µM	1.5 µM	4.4 µM	–
Oc1ccc(-c2cc(-c3ccccc3Cl)nc3c2oc2ccccc23)cc1	92.8%	0.4 µM	6.1 µM	3.9 µM	–
